Results as given in ChEMBL document CHEMBL4689842, “EUbOPEN Chemogenomics Library wave 1” (2021).

Tested on: HEK-293T
Experiment: Multiplex assay against HEK293T;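 for Population Tubulin-Different-Phenotype (%): share of the cells with healthy nuclei that show this phenotype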
Assay type: toxicity, cell-based
Conditions: human
How it was run: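 Compound was added to live cells that had been stained at seeding with Hoechst33342, BioTracker Green Microtubule Cytoskeleton Dye, MitoTracker Red and Annexin V Alexa Fluor 680, and imaging followed on a CQ1 microscope at 37°C and 5% CO2. CellPathfinder machine-learning gating divided cells into Hoechst high-intensity objects or normal cells, normal cells into healthy, pyknosed or fragmented nuclei, and pyknosed cells into mitotic or apoptotic. Tubulin, mitochondrial-mass and membrane-permeability phenotypes are per cents of healthy-nucleus cells.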

[1] = 12 h, 1 µM, compound concentration 1 uM, replicate 1
[2] = 12 h, 1 µM, compound concentration 1 uM, replicate 2
[3] = 12 h, 10 µM, compound concentration 10 uM, replicate 1
[4] = 12 h, 10 µM, compound concentration 10 uM, replicate 2
[5] = 24 h, 1 µM, compound concentration 1 uM, replicate 1
[6] = 24 h, 1 µM, compound concentration 1 uM, replicate 2
[7] = 24 h, 10 µM, compound concentration 10 uM, replicate 1
[8] = 24 h, 10 µM, compound concentration 10 uM, replicate 2
[9] = 48 h, 1 µM, compound concentration 1 uM, replicate 1
[10] = 48 h, 1 µM, compound concentration 1 uM, replicate 2
[11] = 48 h, 10 µM, compound concentration 10 uM, replicate 1
[12] = 48 h, 10 µM, compound concentration 10 uM, replicate 2

## CCOc1cc(C(=O)N2CCC(N3CCN(C)CC3)CC2)ccc1Nc1ncc2c(n1)N(C1CCCC1)c1ccccc1C(=O)N2C
[1]
  Population Apoptotic (%): 61%
  Population Fragmented Nuclei (%): 16%
  Population Hoechst High Intensity Objects (%): 18%
  Population Membrane Permeable-Phenotype (%): 5%
  Population Mitochondria Different-Phenotype (%): 93%
  Population Mitotic Cells (%): 38%
  Population Normal (%): 81%
  Population Pyknosed Nuclei (%): 57%
  Population Tubulin-Different-Phenotype (%): 81%
  Total Cell Count: 371
[2]
  Population Apoptotic (%): 60%
  Population Fragmented Nuclei (%): 4%
  Population Healthy Nuclei (%): 25%
  Population Hoechst High Intensity Objects (%): 5%
  Population Membrane Permeable-Phenotype (%): 9%
  Population Mitochondria Different-Phenotype (%): 88%
  Population Mitotic Cells (%): 39%
  Population Normal (%): 94%
  Population Pyknosed Nuclei (%): 70%
  Population Tubulin-Different-Phenotype (%): 79%
  Total Cell Count: 178
[3]
  Population Apoptotic (%): 83%
  Population Fragmented Nuclei (%): 8%
  Population Healthy Nuclei (%): 12%
  Population Hoechst High Intensity Objects (%): 15%
  Population Mitochondria Different-Phenotype (%): 95%
  Population Mitotic Cells (%): 16%
  Population Normal (%): 84%
  Population Pyknosed Nuclei (%): 79%
  Population Tubulin-Different-Phenotype (%): 60%
  Total Cell Count: 215
[4]
  Population Apoptotic (%): 92%
  Population Fragmented Nuclei (%): 5%
  Population Healthy Nuclei (%): 6%
  Population Hoechst High Intensity Objects (%): 7%
  Population Membrane Permeable-Phenotype (%): 0%
  Population Mitochondria Different-Phenotype (%): 100%
  Population Mitotic Cells (%): 7%
  Population Normal (%): 92%
  Population Pyknosed Nuclei (%): 88%
  Population Tubulin-Different-Phenotype (%): 16%
  Total Cell Count: 216
[5]
  Population Apoptotic (%): 63%
  Population Fragmented Nuclei (%): 19%
  Population Hoechst High Intensity Objects (%): 19%
  Population Membrane Permeable-Phenotype (%): 3%
  Population Mitochondria Different-Phenotype (%): 96%
  Population Mitotic Cells (%): 36%
  Population Normal (%): 80%
  Population Pyknosed Nuclei (%): 54%
  Population Tubulin-Different-Phenotype (%): 83%
  Total Cell Count: 391
[6]
  Population Apoptotic (%): 66%
  Population Fragmented Nuclei (%): 4%
  Population Healthy Nuclei (%): 26%
  Population Hoechst High Intensity Objects (%): 3%
  Population Membrane Permeable-Phenotype (%): 5%
  Population Mitochondria Different-Phenotype (%): 92%
  Population Mitotic Cells (%): 33%
  Population Normal (%): 96%
  Population Pyknosed Nuclei (%): 69%
  Population Tubulin-Different-Phenotype (%): 75%
  Total Cell Count: 204
[7]
  Population Apoptotic (%): 91%
  Population Fragmented Nuclei (%): 15%
  Population Healthy Nuclei (%): 4%
  Population Hoechst High Intensity Objects (%): 19%
  Population Membrane Permeable-Phenotype (%): 0%
  Population Mitochondria Different-Phenotype (%): 100%
  Population Mitotic Cells (%): 8%
  Population Normal (%): 80%
  Population Pyknosed Nuclei (%): 80%
  Population Tubulin-Different-Phenotype (%): 37%
  Total Cell Count: 206
[8]
  Population Apoptotic (%): 93%
  Population Fragmented Nuclei (%): 6%
  Population Healthy Nuclei (%): 18%
  Population Hoechst High Intensity Objects (%): 11%
  Population Mitochondria Different-Phenotype (%): 97%
  Population Mitotic Cells (%): 6%
  Population Normal (%): 88%
  Population Pyknosed Nuclei (%): 74%
  Population Tubulin-Different-Phenotype (%): 21%
  Total Cell Count: 222
[9]
  Population Apoptotic (%): 64%
  Population Fragmented Nuclei (%): 22%
  Population Healthy Nuclei (%): 31%
  Population Hoechst High Intensity Objects (%): 20%
  Population Mitochondria Different-Phenotype (%): 91%
  Population Mitotic Cells (%): 35%
  Population Normal (%): 79%
  Population Pyknosed Nuclei (%): 46%
  Population Tubulin-Different-Phenotype (%): 65%
  Total Cell Count: 400
[10]
  Population Apoptotic (%): 58%
  Population Fragmented Nuclei (%): 8%
  Population Healthy Nuclei (%): 48%
  Population Hoechst High Intensity Objects (%): 5%
  Population Membrane Permeable-Phenotype (%): 0%
  Population Mitochondria Different-Phenotype (%): 72%
  Population Mitotic Cells (%): 41%
  Population Normal (%): 94%
  Population Pyknosed Nuclei (%): 43%
  Population Tubulin-Different-Phenotype (%): 63%
  Total Cell Count: 239
[11]
  Population Apoptotic (%): 90%
  Population Fragmented Nuclei (%): 23%
  Population Healthy Nuclei (%): 2%
  Population Hoechst High Intensity Objects (%): 20%
  Population Membrane Permeable-Phenotype (%): 0%
  Population Mitotic Cells (%): 9%
  Population Normal (%): 79%
  Population Pyknosed Nuclei (%): 74%
  Population Tubulin-Different-Phenotype (%): 75%
  Total Cell Count: 233
[12]
  Population Apoptotic (%): 98%
  Population Fragmented Nuclei (%): 13%
  Population Healthy Nuclei (%): 11%
  Population Hoechst High Intensity Objects (%): 10%
  Population Membrane Permeable-Phenotype (%): 5%
  Population Mitochondria Different-Phenotype (%): 100%
  Population Mitotic Cells (%): 1%
  Population Normal (%): 90%
  Population Pyknosed Nuclei (%): 75%
  Population Tubulin-Different-Phenotype (%): 50%
  Total Cell Count: 200

## CCc1cccc(CC)c1NC(=O)c1nn(C)c2c1CCc1cnc(Nc3ccc(N4CCN(C)CC4)cc3OC)nc1-2
[1]
  Population Apoptotic (%): 27%
  Population Fragmented Nuclei (%): 14%
  Population Healthy Nuclei (%): 18%
  Population Hoechst High Intensity Objects (%): 18%
  Population Membrane Permeable-Phenotype (%): 11%
  Population Mitochondria Different-Phenotype (%): 32%
  Population Mitotic Cells (%): 72%
  Population Normal (%): 81%
  Population Pyknosed Nuclei (%): 67%
  Population Tubulin-Different-Phenotype (%): 75%
  Total Cell Count: 690
[2]
  Population Apoptotic (%): 19%
  Population Fragmented Nuclei (%): 2%
  Population Healthy Nuclei (%): 54%
  Population Hoechst High Intensity Objects (%): 7%
  Population Membrane Permeable-Phenotype (%): 5%
  Population Mitochondria Different-Phenotype (%): 69%
  Population Mitotic Cells (%): 80%
  Population Normal (%): 92%
  Population Pyknosed Nuclei (%): 42%
  Population Tubulin-Different-Phenotype (%): 97%
  Total Cell Count: 922
[3]
  Population Apoptotic (%): 19%
  Population Fragmented Nuclei (%): 11%
  Population Healthy Nuclei (%): 64%
  Population Hoechst High Intensity Objects (%): 14%
  Population Membrane Permeable-Phenotype (%): 13%
  Population Mitochondria Different-Phenotype (%): 12%
  Population Mitotic Cells (%): 80%
  Population Normal (%): 85%
  Population Pyknosed Nuclei (%): 24%
  Population Tubulin-Different-Phenotype (%): 54%
  Total Cell Count: 730
[4]
  Population Apoptotic (%): 5%
  Population Fragmented Nuclei (%): 3%
  Population Healthy Nuclei (%): 89%
  Population Hoechst High Intensity Objects (%): 2%
  Population Membrane Permeable-Phenotype (%): 8%
  Population Mitochondria Different-Phenotype (%): 24%
  Population Mitotic Cells (%): 94%
  Population Normal (%): 97%
  Population Pyknosed Nuclei (%): 6%
  Population Tubulin-Different-Phenotype (%): 57%
  Total Cell Count: 1395
[5]
  Population Apoptotic (%): 39%
  Population Fragmented Nuclei (%): 18%
  Population Healthy Nuclei (%): 17%
  Population Hoechst High Intensity Objects (%): 13%
  Population Membrane Permeable-Phenotype (%): 11%
  Population Mitochondria Different-Phenotype (%): 41%
  Population Mitotic Cells (%): 60%
  Population Normal (%): 86%
  Population Pyknosed Nuclei (%): 63%
  Population Tubulin-Different-Phenotype (%): 68%
  Total Cell Count: 683
[6]
  Population Fragmented Nuclei (%): 3%
  Population Healthy Nuclei (%): 27%
  Population Hoechst High Intensity Objects (%): 12%
  Population Membrane Permeable-Phenotype (%): 3%
  Population Mitochondria Different-Phenotype (%): 92%
  Population Normal (%): 87%
  Population Pyknosed Nuclei (%): 68%
  Population Tubulin-Different-Phenotype (%): 89%
  Total Cell Count: 901
[7]
  Population Apoptotic (%): 27%
  Population Fragmented Nuclei (%): 11%
  Population Healthy Nuclei (%): 77%
  Population Hoechst High Intensity Objects (%): 8%
  Population Membrane Permeable-Phenotype (%): 20%
  Population Mitochondria Different-Phenotype (%): 9%
  Population Mitotic Cells (%): 72%
  Population Normal (%): 91%
  Population Pyknosed Nuclei (%): 10%
  Population Tubulin-Different-Phenotype (%): 65%
  Total Cell Count: 803
[8]
  Population Apoptotic (%): 11%
  Population Fragmented Nuclei (%): 8%
  Population Healthy Nuclei (%): 88%
  Population Hoechst High Intensity Objects (%): 3%
  Population Membrane Permeable-Phenotype (%): 13%
  Population Mitotic Cells (%): 88%
  Population Normal (%): 96%
  Population Pyknosed Nuclei (%): 3%
  Population Tubulin-Different-Phenotype (%): 62%
  Total Cell Count: 1777
